According to ChEMBL document CHEMBL4680339, “Synthesis and bioevaluation of N-(3,4,5-trimethoxyphenyl)-1H-pyrazolo[3,4-b]pyridin-3-amines as tubulin polymerization inhibitors with anti-angiogenic effects” (Bioorg Med Chem, 2021):
The source made the active and inactive calls. The calls are words filed in the database; no cut-off is given here.

Legend:
HCT-116 = test: Antiproliferative activity against human HCT-116 cells assessed as reduction in cell growth incubated for 72 hrs by MTT assay; type: functional, cell-based; details: HCT-116, 72 h
How it was run: (§1)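 Log-phase cells seeded at 5 × 10³/well and grown 24 h, then exposed to graded compound concentrations for 72 h. MTT (5 mg/mL) added for 4 h; formazan dissolved in DMSO and absorbance read at 490 nm. IC50 calculated from growth inhibition; means ± SD of triplicate experiments.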

A549 = test: Antiproliferative activity against human A549 cells assessed as reduction in cell growth incubated for 72 hrs by MTT assay; type: functional, cell-based; details: A549, 72 h; how it was run: as §1
HeLa = test: Antiproliferative activity against human HeLa cells assessed as reduction in cell growth incubated for 72 hrs by MTT assay; type: functional, cell-based; how it was run: as §1
MCF7 [1] = test: Antiproliferative activity against human MCF7 cells assessed as reduction in cell growth incubated for 72 hrs by MTT assay; type: functional, cell-based; details: MCF7, 72 h; how it was run: as §1
HepG2 = test: Antiproliferative activity against human HepG2 cells assessed as reduction in cell growth incubated for 72 hrs by MTT assay; type: functional, cell-based; details: HepG2, 72 h; how it was run: as §1
WI-38 = test: Cytotoxicity against human WI-38 cells assessed as reduction in cell growth incubated for 72 hrs by MTT assay; type: cell-based; details: WI-38, 72 h; how it was run: as §1
[2] = (§2) Inhibition of pig brain tubulin polymerization by spectrophotometric method; type: tissue-based, Sus scrofa
How it was run: (§3)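 Pig brain tubulin, purified by three assembly/disassembly cycles and phosphocellulose chromatography, mixed with compound at various concentrations. Buffer: PEM (100 mM PIPES, 1 mM MgCl₂, 1 mM EGTA) with 1 mM GTP and 5% glycerol. Polymerization followed at 37 °C by light scattering at 340 nm; plateau absorbance used for calculation.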

Sus scrofa = species on record: Sus scrofa; test: as §2; type: tissue-based; how it was run: as §3
MCF7 [3] = test: Disruption of microtubule organization in human MCF7 cells assessed as breakage and abnormal spindle formation incubated for 6 hrs by immunofluorescence based laser scanning confocal microscopic analysis; type: functional, cell-based; details: dose 10-100 nM
How it was run: (§4)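 MCF-7 cells (3 × 10⁴) grown 24 h in confocal dishes, then treated 6 h with compound. Fixed in prewarmed 4% paraformaldehyde, permeabilized with 0.5% Triton X-100, blocked with 10% goat serum. Stained with mouse anti-tubulin (4 °C overnight), Alexa Fluor 488 secondary, and DAPI. Imaged by laser scanning confocal microscopy.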

MCF7 [4] = test: Induction of cell cycle arrest in human MCF7 cells assessed as accumulation in G1 phase at 5 nM incubated for 24 hrs by PI staining based flow cytometry analysis (reference value: 63.70 %); type: functional
MCF7 [5] = test: Induction of cell cycle arrest in human MCF7 cells assessed as accumulation in S phase at 5 nM incubated for 24 hrs by PI staining based flow cytometry analysis (reference value: 19.50 %); type: functional
MCF7 [6] = test: Induction of cell cycle arrest in human MCF7 cells assessed as accumulation in G2/M phase at 5 nM incubated for 24 hrs by PI staining based flow cytometry analysis (reference value: 16.81 %); type: functional
MCF7 [7] = test: Induction of cell cycle arrest in human MCF7 cells assessed as accumulation in G1 phase at 10 nM incubated for 24 hrs by PI staining based flow cytometry analysis (reference value: 63.70 %); type: functional
MCF7 [8] = test: Induction of cell cycle arrest in human MCF7 cells assessed as accumulation in S phase at 10 nM incubated for 24 hrs by PI staining based flow cytometry analysis (reference value: 19.50 %); type: functional
MCF7 [9] = test: Induction of cell cycle arrest in human MCF7 cells assessed as accumulation in G2/M phase at 10 nM incubated for 24 hrs by PI staining based flow cytometry analysis (reference value: 16.81 %); type: functional
MCF7 [10] = test: Induction of cell cycle arrest in human MCF7 cells assessed as reduction in Cdc25c expression incubated for 24 hrs by Western blot analysis; type: functional, cell-based; details: dose 10-100 nM
How it was run: (§5)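 MCF-7 cells treated 24 h with 0, 10, 50 or 100 nM compound and lysed in RIPA buffer. Equal protein loads separated by 8–12% SDS-PAGE, transferred to nitrocellulose and blocked with 5% milk. Probed overnight at 4 °C with primary antibodies to Cdc25c, Cdc2 and Cyclin B1, then HRP secondary, with ECL detection. Densitometry averaged from two independent experiments.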

MCF7 [11] = test: Induction of cell cycle arrest in human MCF7 cells assessed as reduction in Cdc2 expression incubated for 24 hrs by Western blot analysis; type: functional, cell-based; details: dose 10-100 nM; how it was run: as §5
MCF7 [12] = test: Induction of cell cycle arrest in human MCF7 cells assessed as reduction in CyclinB1 expression incubated for 24 hrs by Western blot analysis; type: functional, cell-based; details: dose 10-100 nM; how it was run: as §5
MCF7 [13] = test: Reduction in VEGF-A expression in human MCF7 cells at 50 to 100 nM incubated for 24 hrs by Western blot analysis; type: functional, cell-based; details: dose 50-100 nM
How it was run: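 MCF-7 cells treated with compound at various concentrations for 24 h. VEGF-A protein assessed by western blot (RIPA lysis, SDS-PAGE, nitrocellulose transfer, ECL detection) with quantitative densitometry. Mean ± SD, three independent experiments.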

HUVEC [14] = test: Cytotoxicity against HUVEC cells assessed as reduction in cell growth incubated for 72 hrs by MTT assay; type: cell-based; details: Homo sapiens; how it was run: as §1
HUVEC [15] = test: Antimigratory activity against human HUVEC assessed as cell migration rate at 0.1 uM incubated for 12 hrs by wound healing assay (reference value: 68.5 %); type: functional
HUVEC [16] = test: Antimigratory activity against human HUVEC assessed as cell migration rate at 0.5 uM incubated for 12 hrs by wound healing assay (reference value: 68.5 %); type: functional
HUVEC [17] = test: Antimigratory activity against human HUVEC assessed as cell migration rate at 1 uM incubated for 12 hrs by wound healing assay (reference value: 68.5 %); type: functional
HUVEC [18] = test: Antimigratory activity against human HUVEC assessed as cell migration rate at 0.1 uM incubated for 24 hrs by wound healing assay (reference value: 100 %); type: functional
HUVEC [19] = test: Antimigratory activity against human HUVEC assessed as cell migration rate at 0.5 uM incubated for 24 hrs by wound healing assay (reference value: 100 %); type: functional
HUVEC [20] = test: Antimigratory activity against human HUVEC assessed as cell migration rate at 1 uM incubated for 24 hrs by wound healing assay (reference value: 100 %); type: functional
HUVEC [21] = test: Antiinvasive activity against human HUVEC incubated for 24 hrs by crystal violet staining based inverted fluorescence microscopic transwell assay; type: functional, cell-based; details: dose 0.05-1 µM
How it was run: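 Transwell inserts pre-coated with Matrigel (5 h, 37 °C). Cells in serum-free medium with 0, 0.05, 0.1, 0.5 or 1 μM compound were added to the upper well at 5 × 10⁵ cells/mL; the lower chamber held ECM with 10% FBS. After 24 h at 37 °C, invaded cells were methanol-fixed, stained with 0.1% crystal violet and counted in three random fields. Mean ± SD, three independent experiments.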

HUVEC [22] = test: Downregulation of MMP-9 protein expression in HUVEC at 0.05 to 1 uM incubated for 24 hrs by Western blot analysis; type: functional; details: Homo sapiens, dose 0.05-1 µM
How it was run: (§6)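 HUVECs exposed to various compound concentrations for 24 h. MMP-9 and TIMP-1 measured by western blot: RIPA lysates, equal protein loads on 8–12% SDS-PAGE, nitrocellulose transfer, primary antibodies overnight at 4 °C, HRP secondary, ECL detection.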

HUVEC [23] = test: Upregulation of TIMP-1 protein expression in HUVEC at 0.05 to 1 uM incubated for 24 hrs by Western blot analysis; type: functional; details: Homo sapiens, dose 0.05-1 µM; how it was run: as §6
HUVEC [24] = test: Antivascular activity against HUVEC assessed as reduction in tube formation incubated for 6 hrs by matrigel based inverted fluorescence microscopic analysis; type: functional, cell-based; details: Homo sapiens, dose 0.1-1 µM
How it was run: (§7)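 Matrigel polymerized 30 min at 37 °C. HUVECs in ECM medium with 20% FBS seeded at 5 × 10⁴/well with compound at 0, 0.1, 0.5 or 1 μM. After 6 h, tubule formation was photographed under an inverted microscope (×100).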

HUVEC [25] = test: Antivascular activity against HUVEC assessed as disruption of vascular structure incubated for 6 hrs by matrigel based inverted fluorescence microscopic analysis; type: functional, cell-based; details: Homo sapiens, dose 0.1-1 µM
How it was run: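 Capillary-like networks were formed by HUVECs on Matrigel over 6 h, then exposed to vehicle or compound (0.1, 0.5, 1 μM) in serum-free DMEM for 6 h and photographed. Remaining tubes were counted; disruption = [1 − (tubes treated/tubes vehicle)] × 100%.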

MCF7 [26] = test: Disruption of microtubule organization in human MCF7 cells assessed as microtubules shrinkage around the nucleus at 10 nM incubated for 6 hrs by immunofluorescence based laser scanning confocal microscopic analysis; type: functional, cell-based; how it was run: as §4
MCF7 [27] = test: Disruption of microtubule organization in human MCF7 cells assessed as microtubules spindle shrinkage around the centre of the cell at 100 nM incubated for 6 hrs by immunofluorescence based laser scanning confocal microscopic analysis; type: functional; how it was run: as §4
MCF7 [28] = test: Induction of apoptosis in human MCF7 cells; type: functional, cell-based
HUVEC [29] = test: Antivascular activity against HUVEC assessed as reduction in tube formation at 0.1 microM incubated for 6 hrs by matrigel based inverted fluorescence microscopic analysis; type: functional, cell-based; details: Homo sapiens; how it was run: as §7
HUVEC [30] = test: Antivascular activity against HUVEC assessed as reduction in tube formation at 1 microM incubated for 6 hrs by matrigel based inverted fluorescence microscopic analysis; type: functional; details: Homo sapiens; how it was run: as §7

SMILES: COc1ccc2c(N(C)c3cc(OC)c(OC)c(OC)c3)n[nH]c2n1
- IC50 (HCT-116): 260 nM
- IC50 (A549): 6 µM
- IC50 (HeLa): 210 nM
- IC50 (MCF7 [1]): 67 nM
- IC50 (HepG2): 4.79 µM
- IC50 (WI-38): 23.4 µM
- IC50 [2]: 14 µM
- inhibition (Sus scrofa): Dose-dependent effect
- Activity (MCF7 [3]): Dose-dependent effect
- Activity (MCF7 [4]): 26.47%
- Activity (MCF7 [5]): 10.02%
- Activity (MCF7 [6]): 63.5%
- Activity (MCF7 [7]): 9.16%
- Activity (MCF7 [8]): 10.11%
- Activity (MCF7 [9]): 80.73%
- Activity (MCF7 [10]): Dose-dependent effect
- Activity (MCF7 [11]): Dose-dependent effect
- Activity (MCF7 [12]): Dose-dependent effect
- inhibition (MCF7 [13]): Active
- IC50 (HUVEC [14]): 23.5 µM
- Activity (HUVEC [15]): 12.4%
- Activity (HUVEC [16]): 11.3%
- Activity (HUVEC [17]): 10.9%
- Activity (HUVEC [18]): 26.4%
- Activity (HUVEC [19]): 26.6%
- Activity (HUVEC [20]): 22.4%
- Activity (HUVEC [21]): Dose-dependent effect
- inhibition (HUVEC [22]): Active
- Activity (HUVEC [23]): Active
- Activity (HUVEC [24]): Dose-dependent effect
- Activity (HUVEC [25]): Dose-dependent effect
- Activity (MCF7 [26]): Active
- Activity (MCF7 [27]): Active
- Activity (MCF7 [28]): inactive
- Activity (HUVEC [29]): Active
- inhibition at 1 µM (HUVEC [30]): 100%

SMILES: COCCN(c1cc(OC)c(OC)c(OC)c1)c1n[nH]c2nc(OC)ccc12
- IC50 (HCT-116): 3660 nM
- IC50 (A549): 31.8 µM
- IC50 (HeLa): 1770 nM
- IC50 (MCF7 [1]): 1720 nM
- IC50 (HepG2): > 50 µM
- IC50 (WI-38): 30.9 µM

SMILES: COc1ccc2c(N(CC3CC3)c3cc(OC)c(OC)c(OC)c3)n[nH]c2n1
- IC50 (HCT-116): 2180 nM
- IC50 (A549): 20.6 µM
- IC50 (HeLa): 180 nM
- IC50 (MCF7 [1]): 2350 nM
- IC50 (HepG2): 5.46 µM
- IC50 (WI-38): 1.29 µM

SMILES: COc1ccc2c(N(c3cc(OC)c(OC)c(OC)c3)C3CCCC3)n[nH]c2n1
- IC50 (HCT-116): 26200 nM
- IC50 (A549): 22.7 µM
- IC50 (HeLa): 28400 nM
- IC50 (MCF7 [1]): > 50000 nM
- IC50 (HepG2): > 50 µM
- IC50 (WI-38): 10.4 µM
